Screening results as filed in PubChem BioAssay.
Most compounds without a hit are left out; they make up all but 3.5% or so of the library.
RGS4 inh = human RGS4 inhibition. B-score at 10 µM. HEK293 M3R/RGS4 inducible, Fluo-4 calcium flux; stronger effect = higher value; triggered by carbachol at its EC20. P49798. 310,000 compounds, 0.45% hits;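 active = B-score, a plate-corrected calcium signal, over three deviations above library mean, with baseline fluorescence within five deviations of library mean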;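 also: RGS4 expression induced by doxycycline in cells with stable M3 receptor; B-score is computed from the integrated fluorescence ratio over baseline after carbachol; higher B-score means a larger calcium signal and so more RGS4 inhibition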
Target sequence (P49798 whole entry, looked up): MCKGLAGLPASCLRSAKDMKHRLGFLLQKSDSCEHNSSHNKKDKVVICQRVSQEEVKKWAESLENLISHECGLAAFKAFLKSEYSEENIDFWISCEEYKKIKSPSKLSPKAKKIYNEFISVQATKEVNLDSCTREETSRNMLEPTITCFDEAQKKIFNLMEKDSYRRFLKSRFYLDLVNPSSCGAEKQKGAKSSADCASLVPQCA
MrgX1 PAM = allosterically activates human MrgX1 receptor signaling; Q96LB2; MrgX1-HEK293, Fluo-4 calcium flux, FDSS; stronger effect = higher value; B-score at 10 µM; 310,000 compounds, 0.63% hits; AID 588675;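 active = plate-corrected calcium response at least 3 library SD above typical, normal starting fluorescence, not activating the receptor alone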;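 also: compound read alongside a low EC10 to EC30 dose of BAM8-22 agonist; peak minus trough fluorescence over baseline measured at the second addition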
Target sequence (Q96LB2 whole entry, looked up): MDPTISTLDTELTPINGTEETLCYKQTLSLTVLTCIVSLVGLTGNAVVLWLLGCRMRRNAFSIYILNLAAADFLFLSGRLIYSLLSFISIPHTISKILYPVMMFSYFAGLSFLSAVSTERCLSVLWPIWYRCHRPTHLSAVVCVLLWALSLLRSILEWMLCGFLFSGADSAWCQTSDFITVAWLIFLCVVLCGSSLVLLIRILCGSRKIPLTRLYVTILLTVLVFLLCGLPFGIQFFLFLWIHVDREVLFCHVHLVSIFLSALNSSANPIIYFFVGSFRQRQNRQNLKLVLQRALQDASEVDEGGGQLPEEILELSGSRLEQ
MrgX1 antagonist = blocks BAM8-22 activation of human MrgX1 receptor; MRGX1-HEK293 calcium flux, Fluo-4, BAM8-22 antagonism; stronger effect = lower value; AID 588676; Q96LB2; B-score at 10 µM; 310,000 compounds, 1.3% hits;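 active = calcium-response B-score plate-corrected more than 3 library SD below zero, starting fluorescence within 5 deviations, no agonist response on first addition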;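 also: peak minus trough fluorescence over baseline after final BAM8-22 challenge near maximal dose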
MrgX1 agonist = agonists of human MrgX1 receptor | Q96LB2 | MrgX1-HEK293 cells, Fluo-4 calcium fluorescence, agonist mode; stronger effect = higher value | B-score at 10 µM | 310,000 compounds, 0.44% hits | AID 588627;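 active = calcium response B-score plate-corrected fluorescence ratio at least 3 library SD, with starting fluorescence B-score inside 5 SD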
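Material – MrgX1-expressing HEK293 cells · Input – 15,000 cells seeded per well · Dosing – compound as first of three additions · Times – overnight seeding, then 1 h dark dye loading · Measured by – kinetic Fluo-4 NW fluorescence of intracellular calcium · Read-out – B-scored fluorescence response ratio · Benchmarks – positive and negative control wells on each plate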
RGS4 act = RGS4 potentiation or activation; HEK293 M3R/inducible RGS4, carbachol calcium flux Fluo4; stronger effect = lower value; B-score at 10 µM; 310,000 compounds, 0.92% hits; AID 463111;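 active = B-score of the integrated calcium signal more than 4 SD below the library mean, with starting fluorescence not abnormally high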;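 also: negative B-score means reduced calcium response which marks RGS4 activation or potentiation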
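System – HEK293 FlpIn-TREx cells, stable M3R, doxycycline-inducible RGS4 · Reagent – ECmax carbachol challenge · Times – compound preincubation 20 min at room temperature before agonist · Technique – Fluo4 fluorescence kinetic imaging of calcium · Measure – B score of integrated Fluo4 ratio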
RGS4 activ val = RGS4 activation, validation assay; shares compounds with RGS4 act; HEK293 M3R/RGS4 inducible, carbachol calcium flux Fluo4; inhibition, % at 10 µM; 1,100 compounds, 89% hits; AID 602282;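 active = inhibition above 3 SD of the buffer control wells, cut at about 41% in these data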;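 also: signal is the integrated peak-minus-minimum Fluo4 fluorescence over baseline ratio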
RGS4 act ctr = RGS4 activator counter-screen hit in non-induced cells; shares compounds with RGS4 act; inhibition, % at 10 µM; 1,100 compounds, 82% hits; HEK293 M3R non-induced RGS4, Fluo4 calcium flux; after carbachol challenge at its EC90;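 active = inhibition exceeding 3 SD of buffer-only control wells, cut at about 26% in these data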;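 also: percent drop in integrated peak-minus-baseline over baseline Fluo4 ratio after carbachol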
Starred values were filed as active, the others as inactive; i = inactive; . = no result shown.

SMILES | RGS4 inh | MrgX1 PAM | MrgX1 antagonist | MrgX1 agonist | RGS4 act | RGS4 activ val | RGS4 act ctr
Cc1cccc(C)c1C(=NCCCN(C)C)c1ccccc1 | i | i | i | i | -9.4* | 92* | 80*
CCOC(=O)[C@@H]1[C@H]2COc3cc(OC)ccc3[C@@H]2N2C(=O)N(c3ccc(C)cc3)C(=O)[C@]12C | i | i | i | i | i | . | .
NC(=O)CCN1CCN(Cc2nc(C(c3ccccc3)c3ccccc3)no2)CC1 | i | i | i | i | -8.7* | 92* | 58*
CN1CCCN(C(=O)CC(c2ccccc2)c2ccccc2)CC1 | i | i | i | i | -8.1* | 88* | 47*
CCOC(=O)c1cc2c(=O)n3ccccc3nc2n(Cc2ccco2)c1=NC(=O)c1ccccc1OCC | i | i | i | i | i | . | .
Cc1ccc(N2C(=O)CC(Sc3nc(C)cc(C)n3)C2=O)cc1 (stereo not drawn) | i | i | i | i | i | . | .
C=CCNC(=O)c1ccc2nc(-c3ccccc3)c(-c3ccccc3)nc2c1 | i | i | i | i | -8.9* | 77* | 44*
Cc1ccccc1N1C(=O)C(Cc2ccc(F)cc2)S/C1=C(\C#N)C(N)=O (stereo not drawn) | i | i | i | i | i | . | .
CC(C)NS(=O)(=O)c1ccc(NC(=O)C(C)Oc2ccc(C(=O)c3ccccc3)cc2)cc1 (stereo not drawn) | i | i | -8.6* | i | -7.7* | 70* | 74*
CCOc1ccc(Br)cc1CNc1ccc2c(c1)OCCO2 | i | i | i | i | i | . | .
COc1cccc(-c2csc(N3CCN(C(=S)NCC(C)C)CC3)n2)c1 | i | i | i | i | -7.7* | 80* | 56*
Cc1ccc(-c2nnc(N3CCN(c4ccccn4)CC3)c3ccccc23)cc1 | i | i | i | i | -7.7* | 94* | 91*
Cc1ccccc1N1CCN(C2CCCN(C(=O)c3cn4cccc(C)c4n3)C2)CC1 (stereo not drawn) | i | . | . | . | -9.7* | 50* | 0
CCn1c(SCC(=O)Nc2ccc(N3CCOCC3)cc2)nnc1-c1ccco1 | i | i | i | i | i | . | .
O=C(Nc1ccc2nc(-c3ccco3)c(-c3ccco3)nc2c1)N1CCCCCC1 | i | i | i | i | i | . | .
COc1ccc(OC)c2c1C(=O)C(Cl)=C(Cl)C2=O | i | i | i | i | -8.2* | 80* | 65*
COc1cc(CCN2C(=O)c3cccc4cccc(c34)C2=O)c(S(=O)(=O)NCCCO)cc1OC | i | i | i | i | i | . | .
Cc1ccc(Nc2nc(Cl)nc(NC(C)(C)C)n2)cc1 | i | i | i | i | -8.2* | 71* | 39*
CCOC(=O)c1nnn(-c2nonc2-n2cccc2)c1CCl | i | i | i | i | i | . | .
COc1ccc(C2=CC(c3ccc(C)cc3)n3nnnc3N2)cc1 (stereo not drawn) | i | i | i | i | i | . | .
COc1ccc(C2CC(c3c(-c4ccccc4)c4cc(Cl)ccc4[nH]c3=O)=NN2S(C)(=O)=O)cc1 (stereo not drawn) | i | i | i | i | i | . | .
CC1(C)Cc2c(cnn2-c2cccc(F)c2)C(NC(=O)CN2CCCC2=O)C1 (stereo not drawn) | i | i | i | i | i | . | .
CC(=O)c1ccc(N(CC(=O)NC2CCCC2)C(=O)CNC(=O)c2cccs2)cc1 | i | i | i | i | i | . | .
COc1cccc(Cc2n[nH]c(=S)n2Cc2ccco2)c1 | i | i | i | i | -10* | 60* | 84*
COCCn1c(SCC(=O)N2CC(=O)Nc3ccccc32)nc2ccccc21 | i | i | i | i | i | . | .
SMILES | RGS4 inh | MrgX1 PAM | MrgX1 antagonist | MrgX1 agonist | RGS4 act | RGS4 activ val | RGS4 act ctr
O=C(O)c1ccc(NS(=O)(=O)c2cccc(C(=O)Nc3cccc(C(=O)O)c3)c2)cc1 | i | i | i | i | i | . | .
CCCCCCCN1C/C=C\C(c2ccc(OC)cc2)N(Cc2ccc(F)cc2)C(=O)[C@H]1Cc1ccccc1 (stereo partly drawn) | i | i | i | i | i | . | .
O=C(NCc1ccc2c(c1)OCO2)c1ccc(C2SCC(=O)N2Cc2ccco2)cc1 (stereo not drawn) | i | i | i | i | -7.7* | 71* | 84*
O=C(COC(=O)c1ccc(-c2ccc([N+](=O)[O-])cc2)o1)NC(=O)NC12CC3CC(CC(C3)C1)C2 | i | i | i | i | i | . | .
CCOc1ccccc1C(=O)NC1CCNCC1 | i | i | i | i | i | . | .
O=C(c1ccco1)N1CCN(c2nc(C3CC3)nc3sc4c(c23)CCCC4)CC1 | i | i | i | i | -8.5* | 87* | 45*
CN1CCCC(CC2Oc3ccccc3Sc3ccccc32)C1 (stereo not drawn) | i | i | i | i | -9.1* | 93* | 92*
CCCCc1nc2cc(C(=O)NCc3nccn3CC)ccc2o1 | i | i | i | i | -9.1* | 92* | 78*
c1ccc(COc2ccc(CN3CCN(c4ccccn4)CC3)cc2)cc1 | i | i | i | i | -8.3* | 90* | 58*
CCCc1ncc(C(O)(c2ccccc2)c2ccc(C)cc2)n1C (stereo not drawn) | i | i | i | i | -7.9* | 92* | 63*
Cc1cc(NC(=O)c2cnn3c(C(F)F)cc(-c4ccccc4)nc23)no1 | i | i | i | i | i | . | .
Cc1ccc(NC2=C(N3CCCCC3)C(=O)c3ccccc3C2=O)cc1 | i | i | i | i | i | . | .
CC(C)C(O)(C#CCN1CCCCCC1)c1ccccc1 (stereo not drawn) | i | i | i | i | -11* | 94* | 87*
CCOC(=O)c1c(NC(=O)/C=C/C(=O)O)sc(C)c1-c1ccc(C(C)(C)C)cc1 | i | i | -5.2* | i | -12* | 92* | 90*
Cc1ccc(C(=O)NCC(=O)OCC(=O)N(CC(C)C)c2c(N)n(Cc3ccccc3)c(=O)[nH]c2=O)cc1 | i | i | i | i | i | . | .
CC(CN1CCCCC1)OC(=O)c1ccc2c(c1)OCCO2 (stereo not drawn) | i | i | i | i | -11* | 68* | 33*
CCOC(=O)c1cc2sc(C)cc2n1CCCN1C(=O)c2ccccc2C1=O | i | i | i | i | -7.8* | 90* | 42*
CN(Cc1ccccc1O)CC1CCCN(CCc2ccc(Cl)cc2)C1 (stereo not drawn) | i | i | i | i | -10* | 94* | 73*
